Drawing on ChEMBL document CHEMBL4513216, “Probing the Open Global Health Chemical Diversity Library for Multistage-Active Starting Points for Next-Generation Antimalarials” (ACS Infect Dis, 2020), this text covers cytotoxicity for 96 molecules.

A short description of this series: Toxicity liver stage against HepG2, at 10uM. The note with it: human, HepG2-A16-CD81EGFP cells; read-out: INHIBITION
Further details: test concentration 10 uM, cell line HepG2-A16-CD81EGFP. The series is classed as cell-based. Summed up:
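Uninfected HepG2-A16-CD81EGFP cells, 3 × 10^3 per well, 1536-well, plated on prespotted compound at 10 μM final, parasite-free screening media added to match infected plates; puromycin 10 μM positive, DMSO 0.5% negative; run in parallel with 48 h PbLuc assay at 37 °C, 5% CO2; viability by CellTiter-Glo luminescence, normalized to controls.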
In the case of `Cc1ncoc1C(=O)N1CCOC(Cc2ccccc2)C1` (stereo unspecified), the cytotoxicity at 10 µM is 2.23%.

On to `CC1(C)CNC(=O)CN(C(=O)COc2ccccc2)C1`, for which the cytotoxicity at 10 µM worked out at 1.4%.

Take `COC1CCN(C(=O)Nc2ccccc2)CC(=O)N(C)c2ccccc21` (stereo unspecified): the cytotoxicity at 10 µM was 2.94%.

Regarding `CC(C)CCN1C(=O)C2(NC(=O)c3ccccc3O2)c2ccccc21` (stereo unspecified), the cytotoxicity at 10 µM is 4.02%.

Regarding `O=C(c1nc(Cc2c[nH]c3ccccc23)no1)N1CCCCC1`, the cytotoxicity at 10 µM was found to be 6.04%.

With `Cc1cc(C)nc(NCCC(=O)Nc2ccc(Cn3cncn3)cc2)n1`, the cytotoxicity at 10 µM is -2.82%.

Take `CCS(=O)(=O)N1CCc2nc(N3CCOCC3)nc(N(C)C)c2CC1`: the cytotoxicity at 10 µM came to 21.3%.

With `CN1C(=O)CC2(CCN(S(=O)(=O)C3CC3)CC2)c2ccccc21`, the cytotoxicity at 10 µM was found to be 2.04%.

As to `CCCS(=O)(=O)NCC1OCCc2cn(CC3CCOCC3)nc21` (stereo unspecified), the cytotoxicity at 10 µM was -5.6%.

As to `CCC(C)NC(=O)Cn1c(Nc2cc(C)cc(C)c2)nc(C)cc1=O` (stereo unspecified), the cytotoxicity at 10 µM was found to be 9.91%.

With `COCCNC(=O)c1cc2c(nc1O)CC(c1cccs1)CC2=O` (stereo unspecified), the cytotoxicity at 10 µM stood at 11.9%.

On to `Cc1cc(O)c(OCC(=O)Nc2nc3c(s2)CCCCC3)cn1`, for which the cytotoxicity at 10 µM stood at 3.93%.

With `Cn1ccnc1-c1nc(N2CCCCC2)ncc1-c1ccccc1F`, the cytotoxicity at 10 µM came out at 12.4%.

For the molecule `Cc1ccc2nc(C)cc(NCCNS(=O)(=O)c3cn(C)nc3C)c2c1`, the cytotoxicity at 10 µM is 8.06%.

For `O=C(CCC1CCCC1)N1CCC(c2cc3ncccc3c(O)n2)CC1`, the cytotoxicity at 10 µM is -4.82%.

`Cc1nc(C2CCCN2C(=O)c2ccc(F)cc2)ncc1C(N)=O` (stereo unspecified): the cytotoxicity at 10 µM is -7.62%.

In the case of `Cc1noc(C)c1C(=O)N1CCCC(c2c(C)c(=O)nc3n2CCC3)C1` (stereo unspecified), the cytotoxicity at 10 µM is -21.1%.

As for `COC(=O)CNC(=O)c1nc(-c2ccccc2OC)c2cnccn12`, the cytotoxicity at 10 µM was found to be 8.6%.

For the molecule `CC(C)NC(=O)N1CCCCC1c1nnc2n1CCNC2` (stereo unspecified), the cytotoxicity at 10 µM is 14.3%.

On to `O=C(NCc1nnc2n1CCCCC2)N(CC1CCOC1)C1CC1` (stereo unspecified), for which the cytotoxicity at 10 µM was found to be 5.63%.

Take `O=C(c1cc(Br)c[nH]1)N1CCN(Cc2ccco2)CC1`: the cytotoxicity at 10 µM was -64.2%.

Regarding `CN(Cc1ccc(F)c(F)c1)C(=O)CCc1nc(-c2nnc[nH]2)no1`, the cytotoxicity at 10 µM was -43.6%.

Take `CN(C)C1(CNC(=O)c2c(O)cc(Cl)cc2Cl)CCOCC1`: the cytotoxicity at 10 µM was -9.46%.

On to `CC(C)CCc1noc(C[S+]([O-])CC(=O)NCc2ccccc2)n1` (stereo unspecified), for which the cytotoxicity at 10 µM was determined as 5.28%.

On to `CC(C)CC(C#N)NC(=O)CCNC(=O)C(C)(C)C` (stereo unspecified), for which the cytotoxicity at 10 µM was -3.3%.

For the molecule `Cc1ccc(C(=O)NCC(C)Cn2ccnc2C)c(=O)[nH]1` (stereo unspecified), the cytotoxicity at 10 µM was -0.89%.

Turning to `CCc1nc(NC(=O)Cc2csc(-c3nnc[nH]3)n2)sc1C`, the cytotoxicity at 10 µM is -45.1%.

For `CC(C)c1nc(CN(C)S(=O)(=O)c2cccs2)cs1`, the cytotoxicity at 10 µM is -48.8%.

Turning to `COc1ccc(CCCC(=O)N2CCCC(n3cncn3)C2)cc1` (stereo unspecified), the cytotoxicity at 10 µM was -6.96%.

In the case of `CCn1cc(CN2CCCN(C(=O)C3(C)CCOCC3)CC2)cn1`, the cytotoxicity at 10 µM was -45.4%.

As to `CCOc1c(F)cccc1C(=O)N(c1cccnc1)C(C)C`, the cytotoxicity at 10 µM is 1.52%.

In the case of `CNC(=O)NC(=O)CSC(C)c1ccccc1F` (stereo unspecified), the cytotoxicity at 10 µM is -14.4%.

With `Cc1cc(C2CCCN2C(=O)NCc2cccnc2)on1` (stereo unspecified), the cytotoxicity at 10 µM was 0.458%.

Regarding `O=C(NCC1CCCCC1)NC1CCCc2c1cnn2CCO` (stereo unspecified), the cytotoxicity at 10 µM was -2.92%.

Consider `O=C(CN1C(=O)c2ccccc2CS1(=O)=O)c1ccc(Cl)cc1`, for which the cytotoxicity at 10 µM stood at 4.17%.

Consider `CC(=O)c1cccc(OCCCC(=O)N(C)Cc2cnc(C)s2)c1`, for which the cytotoxicity at 10 µM was found to be 14.2%.

Take `N#Cc1cccc(OCCN2CCCC2C(=O)N2CCSCC2)c1` (stereo unspecified): the cytotoxicity at 10 µM was 9.06%.

On to `CC(C)(C)OC(=O)N1CCCc2ccc(NCc3ccon3)cc21`, for which the cytotoxicity at 10 µM was determined as 10.9%.

`Cc1ccc(C2CN(C(=O)c3c(C)cc(C)[nH]c3=O)CCO2)c(C)c1` (stereo unspecified): the cytotoxicity at 10 µM was -19.8%.

For the molecule `CS(=O)(=O)CCC(=O)N(Cc1c(F)cccc1F)C1CCCC1`, the cytotoxicity at 10 µM was -12.9%.

In the case of `CC(C)c1nc(S(=O)(=O)N(C)c2ccc(F)cc2)c[nH]1`, the cytotoxicity at 10 µM was -0.131%.

On to `CN(Cc1ccco1)C(=O)c1ccc(=O)n(C)c1`, for which the cytotoxicity at 10 µM is -47.5%.

As for `Cn1ccnc1CN(CCCO)CC(F)(F)F`, the cytotoxicity at 10 µM came to 5.68%.

As to `CC(NC(=O)Nc1nccs1)c1cccnc1` (stereo unspecified), the cytotoxicity at 10 µM is -8.81%.

As for `COc1cc2c(c(OC)c1OC)CCN(CCN1CCCCC1)CC2`, the cytotoxicity at 10 µM was -15.7%.

With `O=C(Nc1ccc2c(c1)C(=O)NC2)c1ccc(S(=O)(=O)C(F)(F)F)cc1`, the cytotoxicity at 10 µM was determined as 36.9%.

For the molecule `CC(=O)c1ccc(-n2c(C)cn(CCS(C)(=O)=O)c2=O)cc1`, the cytotoxicity at 10 µM came to 11.5%.

In the case of `O=C(Cn1cc(-n2cccc2)cn1)NCC1CCC1`, the cytotoxicity at 10 µM turned out to be 14.7%.

As to `CN(C1CCN(c2ccccn2)CC1)S(=O)(=O)N1CCOCC1`, the cytotoxicity at 10 µM is -5.23%.

Turning to `O=C(CN(Cc1ccccc1)CC1CCOCC1)NC(=O)NC1CC1`, the cytotoxicity at 10 µM was -6.49%.

Take `CN(C(=O)Cc1ccc(NC(=O)NC2CCC2)cc1)c1ccccc1`: the cytotoxicity at 10 µM was -6.11%.

With `COc1cccc(NC(=O)N2CC[C@@H]3CN(C)S(=O)(=O)[C@@H]3CC2)c1`, the cytotoxicity at 10 µM was found to be 7.3%.

On to `COCCNC(=O)[C@H]1CN(c2ncccn2)C[C@H]2OCC[C@@H]12`, for which the cytotoxicity at 10 µM is -80.7%.

For `O=C1CC2(CCN(Cc3ccsc3)C2)CN1c1ccc2c(c1)OCO2` (stereo unspecified), the cytotoxicity at 10 µM was -75%.

Regarding `CC(=O)N1CCC2(CC1)CCN(C(=O)c1cccc(C(F)(F)F)c1)C2`, the cytotoxicity at 10 µM was -74.5%.

Turning to `CN(CCO)C[C@@H]1CN(C2CCN(c3ccccc3Cl)CC2)C[C@@H]1CO`, the cytotoxicity at 10 µM was -9.22%.

In the case of `Cc1nn(C)c2nc(N3CCC(C(O)c4ccccn4)CC3)sc12` (stereo unspecified), the cytotoxicity at 10 µM turned out to be 22.2%.

For the molecule `CCc1nc(CCNS(=O)(=O)c2cccc(C(=O)N(C)CC)c2)cs1`, the cytotoxicity at 10 µM was -36.2%.

`COCCn1c(=O)n(Cc2cccc(F)c2F)c2cc(C(=O)O)ccc21`: the cytotoxicity at 10 µM stood at 9.15%.

`COc1nc2c(cc1C(=O)NCc1noc(-c3ccco3)n1)CCC2`: the cytotoxicity at 10 µM is -6.04%.

As to `O=C(NCCN1CCCCC1=O)C1CCC(=O)N(C2CCCC2)C1` (stereo unspecified), the cytotoxicity at 10 µM is -10.8%.

On to `CN1CC2(CCCN(Cc3ccc(Oc4ccccc4)cc3)C2)OC1=O` (stereo unspecified), for which the cytotoxicity at 10 µM was found to be 15.8%.

`O=C(CCC(=O)N1CCNC(=O)C1c1cccc(F)c1)NC1CCCC1` (stereo unspecified): the cytotoxicity at 10 µM stood at 2.68%.

`COc1ccccc1OC1(C(=O)O)CCN(c2ncnc(C)c2C)CC1`: the cytotoxicity at 10 µM is -11.2%.

Turning to `CNc1nc(C(=O)N2C[C@@H]3CCN(C)[C@@H]3C2)cs1`, the cytotoxicity at 10 µM was -10.8%.

For `COc1cc(C)ccc1S(=O)(=O)N[C@H]1CN(C(C)=O)C[C@@H]1C1CC1`, the cytotoxicity at 10 µM stood at 5.71%.

Take `N#Cc1cccc(Oc2ccc(CN3CCCC3)cc2Cl)n1`: the cytotoxicity at 10 µM is -16%.

Take `Cc1cc(N2CCCC(N(C)C)C2)n2nccc2n1` (stereo unspecified): the cytotoxicity at 10 µM was -43.4%.

As for `CCN1CCC(CC(=O)N(C)CC(=O)c2ccc(O)cc2)CC1`, the cytotoxicity at 10 µM came to 1.73%.

Regarding `Cc1nccc(N[C@H]2CN(C(=O)CCN3CCCC3=O)C[C@@H]2C(C)C)n1`, the cytotoxicity at 10 µM is -6.3%.

For `CC(CCc1ccc(O)cc1)NC1CCN(S(C)(=O)=O)CC1` (stereo unspecified), the cytotoxicity at 10 µM worked out at 1.46%.

For the molecule `CCNC(=O)[C@@H]1C[C@H](N)CN1C1CCN(c2ccccc2OC)CC1`, the cytotoxicity at 10 µM was -43.9%.

On to `CCN(C)CC(=O)N1CCCC(c2nnc(CN3CCOCC3)n2C)C1` (stereo unspecified), for which the cytotoxicity at 10 µM is -8.28%.

Regarding `OC1(CNCCSCc2ccccc2)CCCNC1` (stereo unspecified), the cytotoxicity at 10 µM was 1.84%.

Take `CC(C)[C@H]1CN(C2Cc3ccccc3C2)C[C@@H]1NS(C)(=O)=O`: the cytotoxicity at 10 µM is -16%.

Take `CN1CCN(Cc2ccc(-c3ccc(-c4ccn[nH]4)cc3)nc2)CC1`: the cytotoxicity at 10 µM stood at 3.61%.

Take `Cc1cc(F)ccc1CN1CCCC(O)(CN2CCCC2)C1` (stereo unspecified): the cytotoxicity at 10 µM is -5.19%.

`COc1ccc(C2(C(=O)N3CC(c4cccnc4)C3)CC2(C)C)cc1` (stereo unspecified): the cytotoxicity at 10 µM stood at 12.3%.

For `Cc1ccccc1C(=O)N1CCOC2(CNCCOC2)C1` (stereo unspecified), the cytotoxicity at 10 µM was -16.5%.

Turning to `COc1ccc(-c2cc(C3CCCCCN3S(=O)(=O)N(C)C)on2)cc1` (stereo unspecified), the cytotoxicity at 10 µM turned out to be 2.24%.

Take `Cn1ccnc1CN1CCCN(C(=O)c2ccc3cc[nH]c3c2)CC1`: the cytotoxicity at 10 µM was -6.44%.

With `Cc1ccccc1C1(C(=O)NCCN2CCC(C)CC2)CCOCC1`, the cytotoxicity at 10 µM was found to be 3.57%.

Turning to `Cc1nc(C2CCCN2CC(=O)NCCOc2ccc(F)cc2)no1` (stereo unspecified), the cytotoxicity at 10 µM is -9.63%.

As for `Cc1cccc(N2CCN(CCNC(=O)C(C)n3cncn3)CC2)c1` (stereo unspecified), the cytotoxicity at 10 µM is -1.91%.

Take `CC(C)(C#N)C(=O)N1CCCC(c2cc(C(F)(F)F)[nH]n2)C1` (stereo unspecified): the cytotoxicity at 10 µM was -5.67%.

`CN1CCOC(CN(C(=O)CC2CCCC2)c2nccs2)C1` (stereo unspecified): the cytotoxicity at 10 µM was -3.78%.

As for `N#Cc1ccc(S(=O)(=O)NC(=O)C2CC2)c(C(F)(F)F)c1`, the cytotoxicity at 10 µM is -11.1%.

`CC(C)n1cc(CN2CCCN(C(=O)c3cc(Cl)c[nH]3)CC2)cn1`: the cytotoxicity at 10 µM is -10.9%.

`CCOc1ccc(Cl)cc1C1CCCCN1` (stereo unspecified): the cytotoxicity at 10 µM came out at 9.15%.

For `O=C(c1cccc(Cl)c1)N1CCCn2c(CN3CCCCC3)nnc2C1`, the cytotoxicity at 10 µM came out at 4.01%.

In the case of `O=C(CC1CC1)N1CCO[C@H]2[C@H](OCCCn3cccn3)CC[C@@H]21`, the cytotoxicity at 10 µM was found to be 6.23%.

In the case of `CC(C)NCC1OCCc2cn(C)nc21` (stereo unspecified), the cytotoxicity at 10 µM turned out to be 9.91%.

`COc1ccccc1CNC(Cc1cccs1)c1nc(C)c(C)s1` (stereo unspecified): the cytotoxicity at 10 µM was 3.89%.

`CC(C)COCC1CN(Cc2ccc3c(c2)OCO3)Cc2ncn(C)c21` (stereo unspecified): the cytotoxicity at 10 µM was -10.7%.

For the molecule `CN(C)CCOCc1cncc2c1CCN(C(=O)C1CCOCC1)C2`, the cytotoxicity at 10 µM is -1.87%.

`c1ccc(CN2CCOC3CNCC[C@H]32)cc1` (stereo partly specified): the cytotoxicity at 10 µM turned out to be 6.31%.
